This is an account of results in ChEMBL document CHEMBL4622838, “Deuteration of the farnesyl terminal methyl groups of δ-tocotrienol and its effects on the metabolic stability and ability of inducing G-CSF production” (Bioorg Med Chem, 2020).

The source made the active and inactive calls. No cut-off for these calls is given here.

Data set [1] can be described thus: Metabolic stability in mouse live microsomes assessed as compound degradation in absence of NADPH. It counts as ADME, Liver, Microsome. Put shortly:
(§1)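 Mouse liver microsomes (5 mg protein/mL) in 0.2 M potassium phosphate, pH 7.4, with EDTA. Test compound at 1 µM preincubated 30 min at 37 °C, then started with an NADPH-generating system (NADP⁺, Glc-6-PO₄, MgCl₂, G6PDH); controls received buffer in place of NADPH. Sampled at 5, 15 and 30 min into cold acetonitrile containing GT3 internal standard. Percent remaining reported, n = 3.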

Data set [2] is described as follows: AUC (0 to infinity) in CD2F1 mouse at 50 mg/kg, iv measured up to 24 hrs. It counts as ADME, organism-based. Also noted: dose 50 mg/kg, time infinity, route intravenous. The settings on record: in vivo. In a few lines:
(§2)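 Single IV bolus in CD2F1 mice, emulsified in PBS with 33% PEG400 and 2% tween 80 (150 µL/mouse, 0.22 µm filtered), n = 4 per group. Retro-orbital blood into EDTA-K tubes at 0, 5, 10, 30 min and 1, 2, 4, 6, 12, 24 h. Plasma extracted with methanol/ascorbic acid plus heptane/BHT, internal standard, HPLC-fluorescence.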

A short description of data set [3]: Plasma concentration in CD2F1 mouse at 200 mg/kg, sc administered as single dose measured after 1 hr by HPLC-fluorescence analysis. It is filed as ADME, organism-based. Put shortly:
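Single subcutaneous dose of 200 mg/Kg in CD2F1 mice, emulsified in PBS with 5% tween 80 and filter-sterilized, n = 3–4. Retro-orbital blood drawn at 0 min to 24 h. Plasma mixed with internal standard, methanol containing 2% ascorbic acid and heptane containing 1% BHT. Upper layer dried under N₂, reconstituted in methanol and quantified by HPLC-fluorescence.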

Data set [4] in a line: Clearance in CD2F1 mouse at 50 mg/kg, iv measured up to 24 hrs. The settings on record: in vivo. It counts as ADME, organism-based. Put shortly:
(§3)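 Single IV bolus, 50 mg/Kg, emulsified in PBS with 33% PEG400 and 2% tween 80, 150 µL/mouse, filter-sterilized; n = 4 per group. Retro-orbital blood into EDTA potassium tubes at 0, 5, 10, 30 min, 1, 2, 4, 6, 12, 24 h. Plasma extracted with methanol (2% ascorbic acid) and heptane (1% BHT) plus internal standard; HPLC-fluorescence quantitation.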

Data set [5] in a line: Half life in mouse liver microsomes. It is filed as ADME, Microsome. (In general: Microsomes from liver hold many membrane-bound enzymes, among them those of drug oxidation.)
A short description of data set [6]: AUC (0 to last) in CD2F1 mouse at 50 mg/kg, iv measured up to 24 hrs. It is filed as ADME, organism-based. Also noted: dose 50 mg/kg, route intravenous, time 0 - last. The conditions noted are these: in vivo. Put shortly:
as §2

A short description of data set [7]: Volume of distribution in CD2F1 mouse at 50 mg/kg, iv measured up to 24 hrs. It counts as ADME, organism-based. The conditions noted are these: in vivo. In a few lines:
as §3

The nature of data set [8]: Metabolic stability in mouse liver microsomes assessed as compound degradation at 1 uM preincubated for 30 mins followed by NADPH addition measured up to 30 mins by HPLC-UV analysis. It counts as ADME, Microsome. The conditions noted are these: 0.5 h. In a few lines:
as §1

Data set [9] in a line: AUC (0 to last) in CD2F1 mouse at 200 mg/kg, sc measured up to 24 hrs. It is filed as ADME, organism-based. More on the design: dose 200 mg/kg, route subcutaneous, time 0 - last. The settings on record: in vivo. In a few lines:
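Single SC injection in CD2F1 mice, emulsified in PBS with 5% tween 80 (100 µL/mouse, 0.22 µm filtered), n = 4 per group. Retro-orbital blood into EDTA-K tubes at 0, 7.5, 15, 30 min and 1, 2, 4, 6, 8, 12, 24 h. Plasma extracted with methanol/ascorbic acid plus heptane/BHT, internal standard, HPLC-fluorescence.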

Data set [10] can be described thus: Cmax in CD2F1 mouse at 200 mg/kg, sc measured up to 24 hrs. It counts as ADME, organism-based. The conditions noted are these: in vivo. More on the design: dose 200 mg/kg, route subcutaneous. Put shortly: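 Single subcutaneous dose, 200 mg/Kg, emulsified in PBS with 5% tween 80, 100 µL/mouse, filter-sterilized; n = 4 per group. Retro-orbital blood into EDTA potassium tubes at 0, 7.5, 15, 30 min, 1, 2, 4, 6, 8, 12, 24 h; plasma at -80 °C. Heptane/methanol extraction with internal standard, HPLC-fluorescence; peak concentration taken from the concentration-time profile.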

Data set [11] can be described thus: Intrinsic clearance in mouse liver microsomes. It is filed as ADME, Microsome. In a few lines:
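Mouse liver microsomes (5 mg protein/mL) in potassium phosphate buffer pH 7.4 with EDTA; compound 1 µM preincubated 30 min at 37 °C, reaction started with NADPH-generating system (NADP⁺, glucose-6-phosphate, MgCl₂, G6PDH); no-NADPH control. Sampled at 5, 15, 30 min into cold acetonitrile with internal standard; percent remaining measured; half-life and clearance calculated; n = 3.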

Data set [12] relates to Mus musculus. Briefly: Induction of G-CSF production in CD2F1 mouse at 200 mg/kg, sc by G-CSF ELISA kit method. The conditions noted are these: TDE = time-dependent effect. It counts as functional, organism-based. In a few lines:
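CD2F1 mice, subcutaneous dose of 0.5 mM/Kg (200 mg/Kg) emulsified in PBS with 5% tween 80, n = 3–4. Blood taken into EDTA-K tubes at 8, 12, 24 and 48 h. Plasma spun at 1200 rpm, 15 min, 4 °C and held at −80 °C. G-CSF measured by mouse ELISA, each sample run in duplicate and averaged, with a standard curve on every plate.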
For orientation: ELISA stands for enzyme-linked immunosorbent assay.

The test system of data set [13] is Mus musculus. Briefly: Induction of G-CSF production in CD2F1 mouse at 200 mg/kg, sc pretreated with ketoconazole after 24 hrs by G-CSF ELISA kit method. It counts as functional, organism-based. Put shortly:
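CD2F1 mice received ketoconazole in corn oil (5 mg/250 µL/mouse) by oral gavage at 26, 14 and 2 h before drug. Drug then given subcutaneously at 200 mg/Kg in 5% tween 80/PBS, n = 3. Plasma collected at 8 and 24 h. G-CSF measured by ELISA in duplicate against a per-plate standard curve.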

In the case of `[2H]C([2H])([2H])C(=CCC/C(C)=C/CC/C(C)=C/CC[C@]1(C)CCc2cc(O)cc(C)c2O1)C([2H])([2H])[2H]`, the Stability entry is reported as “Stable” in data set [1] and “Unstable” in data set [8]. Besides, the AUC (commonly concentration integrated over time) in data set [2] turned out to be 35707 ng·h/mL. The concentration at 1 h in data set [3] lay within 800 to 1000 ng/mL. In data set [4], this compound yielded a CL of 23.3 mL/min/kg. The same compound yielded a t1/2 in data set [5] of 2.642 h. The figures for the AUClast in data set [6] and in [9] were 34213 ng·h/mL and 11354 ng·h/mL, respectively. In addition, in data set [7], the Vd (usually a proportionality between amount in the body and measured concentration, not a real space) is 21.3 L/kg. Moreover, the Cmax (in general, the highest concentration seen after dosing) in data set [10] was determined as 970 ng/mL. Also, the CLH in data set [11] came out at 3580 µL/min/mg.

In the case of `CC(C)=CCC/C(C)=C/CC/C(C)=C/CC[C@]1(C)CCc2cc(O)cc(C)c2O1` [DELTA-TOCOTRIENOL], the Stability entry in data set [1] was “Stable”; in data set [8], “Unstable”. Further, in data set [2], the AUC was found to be 33456 ng·h/mL. The compound further gave a concentration at 1 h in data set [3] of 800 to 1000 ng/mL. Also, in data set [4], the CL was found to be 24.92 mL/min/kg. Moreover, the t1/2 in data set [5] came out at 1.778 h. Further, the AUClast in data set [6] was determined as 32804 ng·h/mL; in [9] it was 10314 ng·h/mL. Moreover, the Activity result in the data set with Mus musculus [12] and in the data set with Mus musculus [12] (tested as the 2H-labelled form) was “Tde” throughout. The compound further registered a Vd in data set [7] of 20.7 L/kg. Further, the result with Mus musculus [13] and in the data set on Mus musculus [13] (tested as the 2H-labelled form) was Active. Besides, in [10], the Cmax is 810 ng/mL. This compound also came in with a CLH in data set [11] of 5260 µL/min/mg.
